Tests used:
Hs 683 = assay: Growth inhibition of human Hs683 cells after 72 hrs by MTT assay; format: functional; conditions: Hs 683, 72 h
Procedure, shortened: (§1)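 Cells were grown in RPMI with 10% heat-inactivated fetal bovine serum, 4 mM glutamine, 100 μg/mL gentamicin and penicillin–streptomycin (200 units/mL and […]). They were cultured with compound for 72 h, then read by MTT colorimetric assay. GI50 is the concentration cutting growth by 50% relative to untreated control.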

U373 MG = assay: Growth inhibition of human U373 cells after 72 hrs by MTT assay; format: functional, U-373MG ATCC; procedure, shortened: as §1
A549 = assay: Growth inhibition of human A549 cells after 72 hrs by MTT assay; format: functional; conditions: A549, 72 h; procedure, shortened: as §1
MCF7 = assay: Growth inhibition of human MCF7 cells after 72 hrs by MTT assay; format: functional; conditions: MCF7, 72 h; procedure, shortened: as §1
SK-MEL-28 = assay: Growth inhibition of human SK-MEL-28 cells after 72 hrs by MTT assay; format: functional; conditions: SK-MEL-28, 72 h; procedure, shortened: as §1
B16-F10 = assay: Growth inhibition of mouse B16F10 cells after 72 hrs by MTT assay; format: functional; conditions: B16-F10, 72 h; procedure, shortened: as §1

| SMILES | GI50 (Hs 683) | GI50 (U373 MG) | GI50 (A549) | GI50 (MCF7) | GI50 (SK-MEL-28) | GI50 (B16-F10) |
| --- | --- | --- | --- | --- | --- | --- |
| CC(C)=CC(=O)NC(=N)N | > 100 µM | > 100 µM | > 100 µM | > 100 µM | > 100 µM | 92.8 µM |
| CC(C)=CCC/C(C)=C/C(=O)NC(=N)NC(=O)/C=C(\C)CCC=C(C)C | 32.7 µM | 38.9 µM | 46.9 µM | 42.4 µM | 61.9 µM | 23.8 µM |
| CC(C)=CC(=O)NC(=N)NC(=O)C=C(C)C | 60.3 µM | 45.6 µM | 75.6 µM | 59.7 µM | > 100 µM | 21.3 µM |
| CC(C)=CCC/C(C)=C/CC/C(C)=C/C(=O)NC(=N)NC(=O)C=C(C)C | 8.3 µM | 15.7 µM | 23.4 µM | 23.4 µM | 24.2 µM | 7.5 µM |
| C=C1CCCC(C)(C)[C@@H]1CC/C(C)=C/C(=O)NC(=N)NC(=O)C=C(C)C | 18.1 µM | 28.8 µM | 29.4 µM | 28.1 µM | 60.5 µM | 9.6 µM |
| CC(C)=CCC/C(C)=C/C(=O)NC(=N)N | 39.4 µM | 46 µM | 76.5 µM | 52.2 µM | 56.3 µM | 17.1 µM |
| CC(C)=CCC/C(C)=C/CC/C(C)=C/C(=O)NC(=N)N | 10 µM | 21 µM | 13.7 µM | 22 µM | 20.1 µM | 9.2 µM |
| CC(C)=CCC/C(C)=C/CC/C(C)=C/C(=O)NC(=N)NC(=O)/C=C(\C)CC/C=C(\C)CCC=C(C)C | 6.8 µM | 9.2 µM | 18.5 µM | 30.3 µM | 42.7 µM | 5.7 µM |
| CC(C)=CCC/C(C)=C/C(=O)NC(=N)NC(=O)C=C(C)C | 31.5 µM | 36.2 µM | 37.4 µM | 41.5 µM | 53.4 µM | 25 µM |
| CC(C)=CCC/C(C)=C/CC/C(C)=C/C(=O)NC(=N)NC(=O)/C=C(\C)CCC=C(C)C | 37.4 µM | 35 µM | 38.9 µM | 51.2 µM | 57.3 µM | 18.9 µM |
| COc1cc([C@@H]2c3cc4c(cc3[C@@H](O[C@@H]3O[C@@H]5CO[C@@H](C)O[C@H]5[C@H](O)[C@H]3O)[C@H]3COC(=O)[C@H]23)OCO4)cc(OC)c1O [ETOPOSIDE] | 1.5 µM | 24.9 µM | 1.7 µM | 4 µM | 3.2 µM |  |

From ChEMBL document CHEMBL4118029, “Marine Terpenoid Diacylguanidines: Structure, Synthesis, and Biological Evaluation of Naturally Occurring Actinofide and Synthetic Analogues” (2017)
